ChEMBL document CHEMBL3352780, “Discovery of Sulfonamidebenzamides as Selective Apoptotic CHOP Pathway Activators of the Unfolded Protein Response” (ACS Med Chem Lett, 2014)
One block for each molecule: values may come before it. The source made the active and inactive calls.

Legend:
MEF [1] = test: Antiproliferative activity against wild-type MEF cells after 16 hrs by luminescence assay; type: functional, cell-based; settings: Mus musculus
How it was run: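 Wild-type murine embryonic fibroblasts, run alongside a Chop-knockout MEF line, exposed to compound in dose-response for 16 h. Proliferation read by ATP-based luminescence. EC50 reported in μM ± SEM.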

MEF [2] = test: Antiproliferative activity against CHOP-knock out MEF cells after 16 hrs by luminescence assay; type: functional, cell-based; settings: Mus musculus
How it was run: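 Wildtype and Chop-knockout murine embryonic fibroblasts given test agent in dose-response for 16 h. Proliferation read by an ATP-based luminescent assay. Chop-null cells tested up to 20 μM; four independent experiments, triplicate samples.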

[3] = Antiproliferative activity against human UM-SCC-23 cells after 24 hrs; type: functional, UMSCC23
How it was run: (§1)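 Oral squamous cell carcinoma panel cells treated with increasing concentrations of test agent for 24 h in dose-response proliferation assays.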

[4] = Antiproliferative activity against human HN12 cells after 24 hrs; type: functional; how it was run: as §1
[5] = Antiproliferative activity against human HN30 cells after 24 hrs; type: functional; how it was run: as §1
A253 = test: Antiproliferative activity against human A253 cells after 24 hrs; type: functional, cell-based; how it was run: as §1
H460/T800 = test: Antiproliferative activity against human H460/T800 cells after 24 hrs; type: functional, cell-based
HN6 = test: Antiproliferative activity against human HN6 cells after 24 hrs; type: functional, cell-based; how it was run: as §1
UMSCC23 [6] = test: Induction of CHOP mRNA expression in human UM-SCC-23 cells at 0.04 to 20 uM after 6 hrs by qRT-PCR analysis; type: functional, cell-based
How it was run: (§2)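 UMSCC23 cells treated in dose-response for 6 h, then lysed. UPR and CHOP target gene transcripts measured by qRT-PCR, with tunicamycin as ER-stress positive control.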

UMSCC23 [7] = test: Induction of XBP1 mRNA expression in human UM-SCC-23 cells at 0.04 to 20 uM after 6 hrs by qRT-PCR analysis; type: functional, cell-based; how it was run: as §2
UMSCC23 [8] = test: Induction of GADD34 mRNA expression in human UM-SCC-23 cells at 0.04 to 20 uM after 6 hrs by qRT-PCR analysis; type: functional, cell-based; how it was run: as §2
UMSCC23 [9] = test: Induction of ERCC1 mRNA expression in human UM-SCC-23 cells at 0.04 to 20 uM after 6 hrs by qRT-PCR analysis; type: functional, cell-based; how it was run: as §2
UMSCC23 [10] = test: Induction of CHOP mRNA expression in human UM-SCC-23 cells at 20 uM after 6 hrs by qRT-PCR analysis; type: functional, cell-based; how it was run: as §2
UMSCC23 [11] = test: Induction of XBP1 mRNA expression in human UM-SCC-23 cells at 20 uM after 6 hrs by qRT-PCR analysis; type: functional, cell-based; how it was run: as §2
[12] = Aqueous solubility of the compound in PBS buffer by UV-spectrophotometry; type: physicochemical
How it was run: (§3)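 Solubility measured in PBS and pION buffer across a biologically relevant pH range.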

[13] = Aqueous solubility of the compound in pION buffer by UV-spectrophotometry; type: physicochemical; how it was run: as §3
[14] = Permeability of the compound at pH 5 to 7.4 by PAMPA; type: ADME
How it was run: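 PAMPA model of passive transcellular permeability, donor compartment at pH 5.0, 6.2 and 7.4. Compound concentration in the compartments determined by UV spectroscopy.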

Plasma [15] = test: Plasma protein binding in human plasma after 4 hrs by LC/MS/MS method; type: ADME, cell-free
[16] = Plasma protein binding in mouse plasma after 4 hrs by LC/MS/MS method; type: ADME, cell-free; settings: read-out: PPB (converted)
[17] = Stability in human plasma assessed as compound remaining after 180 mins by LC/MS/MS method; type: ADME, cell-free; settings: read-out: Stability
Plasma [18] = test: Stability in mouse plasma assessed as compound remaining after 180 mins by LC/MS/MS method; type: ADME, cell-free; settings: 3 h
Liver microsome = test: Metabolic stability in human liver microsomes after 60 mins by LC/MS/MS method; type: ADME; settings: 1 h
Liver = test: Metabolic stability in mouse liver microsomes after 60 mins by LC/MS/MS method; type: ADME; settings: 1 h
[19] = target: Sodium-dependent dopamine transporter (Homo sapiens) (UniProt Q01959); test: Displacement of [125I] RTI-55 from human recombinant DAT expressed in CHOK1 cells after 3 hrs; type: cell-based; settings: CHO-K1, concentration not given here
How it was run: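 Profiled at 10 μM within a 67-target panel of GPCRs, nuclear receptors, transporters and ion channels. Significant inhibition defined as >50% at a single target.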

[20] = Cytotoxicity against human Fa2N-4 cells assessed as cell viability after 24 hrs by luminescence assay; type: cell-based; settings: fa2n-4, 24 h
[21] = Cmax in CD-1 mouse at 30 mg/kg, ip; type: ADME, organism-based; design: dose 30 mg/kg, route intraperitoneal; settings: in vivo
How it was run: (§4)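 Male CD-1 mice, single IP dose of 30 mg/kg, 3 mice per group. Plasma concentrations determined at 7 intervals over 8 h.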

[22] = Tmax in CD-1 mouse at 30 mg/kg, ip; type: ADME, organism-based; design: dose 30 mg/kg, route intraperitoneal; settings: in vivo; how it was run: as §4

Sequence of Sodium-dependent dopamine transporter (Homo sapiens) (Q01959 whole entry): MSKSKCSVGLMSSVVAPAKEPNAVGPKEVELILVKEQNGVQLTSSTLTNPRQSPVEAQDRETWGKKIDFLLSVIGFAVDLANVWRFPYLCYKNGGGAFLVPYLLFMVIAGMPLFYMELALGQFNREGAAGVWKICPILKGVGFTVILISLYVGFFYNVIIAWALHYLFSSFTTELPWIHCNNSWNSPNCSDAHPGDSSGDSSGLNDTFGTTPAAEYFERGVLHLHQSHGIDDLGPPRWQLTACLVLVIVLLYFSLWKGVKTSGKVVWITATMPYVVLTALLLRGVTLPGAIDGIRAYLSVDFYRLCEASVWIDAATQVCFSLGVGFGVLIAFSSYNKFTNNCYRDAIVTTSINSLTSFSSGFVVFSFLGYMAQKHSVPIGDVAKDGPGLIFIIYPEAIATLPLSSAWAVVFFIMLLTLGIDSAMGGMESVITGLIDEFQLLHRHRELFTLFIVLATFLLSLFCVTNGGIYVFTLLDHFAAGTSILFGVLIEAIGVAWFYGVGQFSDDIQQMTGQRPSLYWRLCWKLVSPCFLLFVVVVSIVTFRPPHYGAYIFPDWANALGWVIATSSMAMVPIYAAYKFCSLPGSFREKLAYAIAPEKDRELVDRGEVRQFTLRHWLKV

SMILES: CC1(C)CCN(S(=O)(=O)c2ccc(NC(=O)c3ccc([N+](=O)[O-])o3)cc2)CC1
- EC50 (MEF [1]): 3 µM
- EC50 (MEF [2]): 9.2 µM

SMILES: CC1CCN(S(=O)(=O)c2ccc(NC(=O)c3ccc([N+](=O)[O-])o3)cc2)CC1
- EC50 (MEF [1]): 4.6 µM
- EC50 (MEF [2]): 16.3 µM

SMILES: O=C(Nc1ccc(S(=O)(=O)N2CCCCC2)cc1)c1ccc([N+](=O)[O-])o1
- EC50 (MEF [1]): 7.8 µM
- EC50 (MEF [2]): > 20 µM

- solubility [12]: soluble
- solubility [13]: soluble
- permeability [14]: permeable
- PPB (Plasma [15]): > 99%
- fraction unbound at 4 h [16]: 0.16
- remaining at 3 h [17]: 86%
- Stability (Plasma [18]): 52%
- Stability (Liver microsome): Unstable
- Stability (Liver): Unstable
- inhibition [19]: 68%
- Cmax [21]: 140 nM
- Tmax [22]: 10.2 min
SMILES: O=C(Nc1ccc(S(=O)(=O)N2CCC(Cl)CC2)cc1)c1ccc([N+](=O)[O-])o1
- EC50 (MEF [1]): 4.8 µM
- EC50 (MEF [2]): > 20 µM
- Activity [3]: 7.3 µM
- Activity [4]: 7.2 µM
- Activity [5]: 9 µM
- Activity (A253): inactive
- Activity (H460/T800): inactive
- Activity (HN6): inactive
- Activity (UMSCC23 [6]): Active
- Activity (UMSCC23 [7]): Active
- Activity (UMSCC23 [8]): Active
- Activity (UMSCC23 [9]): inactive
- Activity (UMSCC23 [10]): inactive
- Activity (UMSCC23 [11]): inactive
- Activity [20]: 11 µM

SMILES: O=C(Nc1ccc(S(=O)(=O)N2CCC(F)CC2)cc1)c1ccc([N+](=O)[O-])o1
- EC50 (MEF [1]): 17.5 µM
- EC50 (MEF [2]): > 20 µM

SMILES: CC(C)(C)C1CCN(S(=O)(=O)c2ccc(NC(=O)c3ccc([N+](=O)[O-])o3)cc2)CC1
- EC50 (MEF [1]): 1.4 µM
- EC50 (MEF [2]): 2.1 µM
